This passage reports half-life, IC50 and inhibition results from ChEMBL document CHEMBL5356984 (RSC Med Chem, 2023).

Data set [1] is described as follows: Thermal stability of compound in boiling toluene at 120 degreeC assessed as time taken for compound decomposition at 1 mg/ml by HPLC analysis. It counts as physicochemical. Particulars: read-out: T50.
The test system of another data set is HEK-293T. Put plainly: Cytotoxicity against HEK293T cells assessed as cell growth inhibition measured after 48 hrs by MTT assay. It counts as functional, cell-based. Particulars: Homo sapiens. A digest of the protocol: (§1)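 MTT cell viability read-out; IC50 obtained by non-linear regression of concentration–response data; values are mean ± SD of three independent experiments.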
On the technique in general: Tetrazolium dyes change colour on reduction, which living cells bring about.

Data set [2] relates to MCF7. The data set can be described thus: Antiproliferative activity against human MCF7 cells assessed as inhibition of cell viability measured after 48 hrs by MTT assay. The following applies: MCF7, 48 h. It counts as functional, cell-based. A digest of the protocol: as §1
A further data set has as its system HCC1806. The data set can be described thus: Antiproliferative activity against human HCC1806 cells assessed as inhibition of cell viability measured after 48 hrs by MTT assay. Particulars: HCC1806, 48 h. The class given is functional, cell-based. Put shortly: as §1
Another data set deals with MDA-MB-231. Put plainly: Antiproliferative activity against human MDA-MB-231 cells assessed as inhibition of cell viability measured after 48 hrs by MTT assay. Particulars: MDA-MB-231, 48 h. The class given is functional, cell-based. Put shortly:
as §1

The test system of a further data set is MDA-MB-468. Put plainly: Antiproliferative activity against human MDA-MB-468 cells assessed as inhibition of cell viability measured after 48 hrs by MTT assay. The class given is functional, cell-based. The following applies: MDA-MB-468, 48 h. A digest of the protocol: as §1
The test system of another data set is SK-BR-3. The data set can be described thus: Antiproliferative activity against human SK-BR-3 cells assessed as inhibition of cell viability measured after 48 hrs by MTT assay. The class given is functional, cell-based. Particulars: SK-BR-3, 48 h. Put shortly: as §1
The test system of a further data set is BT-474. Put plainly: Antiproliferative activity against human BT-474 cells assessed as inhibition of cell viability measured after 48 hrs by MTT assay. It counts as functional, cell-based. The following applies: BT-474, 48 h. Put shortly:
as §1

The test system of data set [3] is MCF7. The data set can be described thus: Antiproliferative activity against human MCF7 cells assessed as inhibition of cell viability at 20 uM measured after 48 hrs by MTT assay relative to control. The class given is functional.

A value given as a limit tells only on which side of the number the result lay.

As for `CC(C)=CCC[C@]1(C)/C=C/[C@@H](OC(=O)C=C(C)C)[C@](C)(O)/C=C/C(=O)/C(CN2CCN(C)CC2)=C\C1`, the half-life at 1 mg/ml in [1] was less than 5 min.
As usually defined, the IC50 is the midpoint of a concentration-inhibition curve. With `COC1=C2C[C@@H](C)C[C@H](OC)[C@H](O)[C@@H](C)/C=C(\C)[C@H](OC(N)=O)[C@@H](OC)/C=C\C=C(/C)C(=O)NC(=CC1=O)C2=O` [GELDANAMYCIN], the 50% inhibitory concentration (IC50) was found to be 0.53 µM in the data set with HEK-293T; 0.13 µM in the data set on MCF7 [2]; 0.12 µM in the data set on HCC1806; 0.15 µM in the data set with MDA-MB-231; 0.033 µM in the data set on MDA-MB-468; 0.033 µM in the data set with SK-BR-3. Also, the 50% inhibitory concentration (IC50) in the data set on BT-474 amounted to 0.027 µM.
What is called inhibition is how much of the control response was suppressed. `COc1cc(/C=C/C(=O)/C=C/N(C)CCN(C)C)cc(OC)c1`: the inhibition at 20 µM in the data set on MCF7 [3] was more than 50%. Further, the IC50 in the data set with MCF7 [2] was 16.7 µM; with HCC1806, 14.7 µM; with MDA-MB-231, 12.9 µM; in the data set with MDA-MB-468, more than 20 µM.
In the case of `CN1CCN(/C=C/C(=O)/C=C/c2cccc3c2OCO3)CC1`, in the data set on MCF7 [3], the inhibition at 20 µM was more than 50%. Also, the 50% inhibitory concentration (IC50) was 12.9 µM with MCF7 [2], 13.2 µM in the data set on HCC1806, 8.14 µM in the data set on MDA-MB-231 and more than 20 µM in the data set on MDA-MB-468.
As to `CO[C@@H]1[C@@H](OC(N)=O)[C@@H](O)[C@H](Oc2ccc3c(O)c(NC(=O)c4ccc(O)c(CC=C(C)C)c4)c(=O)oc3c2C)OC1(C)C` [NOVOBIOCIN], the IC50 with HEK-293T is more than 100 µM.
With `COc1cc(/C=C/C(=O)/C=C/N2CCN(C)CC2)cc(OC)c1`, in the data set with MCF7 [3], the inhibition at 20 µM was more than 50%. Further, the IC50 was 14.2 µM in the data set with MCF7 [2], 14.8 µM with HCC1806, 9.13 µM in the data set on MDA-MB-231 and more than 20 µM with MDA-MB-468.
